# Data: ChEMBL document CHEMBL4765230, “Discovery of Orally Efficacious Phosphoinositide 3-Kinase δ Inhibitors with Improved Metabolic Stability” (J Med Chem, 2016)
# Key:
# [1] = MRT in Sprague-Dawley rat at 1 mg/kg, iv measured over 24 hrs by LC/MS/MS analysis; assay type: ADME, organism-based; settings: in vivo
# In short: (§1)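 Intravenous 1 mg/kg and oral 5 mg/kg doses. Vehicle: 5% ethanol/55% PEG 400/40% water for rats and dogs; 5% ethanol/22% PEG 400/73% water for cynomolgus; 5% ethanol/25% PEG 400/70% water for rhesus. Half-life and MRT from iv; mean ± SD, n = 3 per route.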
# [2] = Plasma concentration in Lewis rat at 1 to 5 mg/kg, po measured at 12 hrs; assay type: ADME, organism-based; settings: dose 1-5 mg/kg
# In short: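 Female Lewis rats given a single oral dose of 1 or 5 mg/kg; plasma concentration–time profiles determined; mean ± SD, n = 3.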
# [3] = Selectivity index, ratio of IC50 for inhibition of recombinant human full-length N-terminal His-tagged PI3K p110beta/p85alpha to IC50 for inhibition of human full length PI3K p110delta/p85alpha
# [4] = Volume of distribution at steady state in Beagle dog at 1 mg/kg, iv measured over 24 hrs by LC/MS/MS analysis; assay type: ADME, organism-based, Canis lupus familiaris; settings: in vivo, read-out: Vdss
# In short: (§2)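 Single intravenous dose of 1 mg/kg. Vehicles: rats and dogs 5% ethanol/55% PEG 400/40% water; cynomolgus monkeys 5% ethanol/22% PEG 400/73% water; rhesus monkeys 5% ethanol/25% PEG 400/70% water. Plasma concentration–time data gave Vss and iv half-life. Reported as mean ± SD, n = 3.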
# [5] = Clearance in Sprague-Dawley rat at 1 mg/kg, iv measured over 24 hrs by LC/MS/MS analysis; assay type: ADME, organism-based; settings: in vivo; in short: as §1
# [6] = target: Voltage-gated inwardly rectifying potassium channel KCNH2 (Homo sapiens, UniProt Q12809); assay: Inhibition of human ERG at 25 uM
# Chain of Voltage-gated inwardly rectifying potassium channel KCNH2 (Q12809 whole entry): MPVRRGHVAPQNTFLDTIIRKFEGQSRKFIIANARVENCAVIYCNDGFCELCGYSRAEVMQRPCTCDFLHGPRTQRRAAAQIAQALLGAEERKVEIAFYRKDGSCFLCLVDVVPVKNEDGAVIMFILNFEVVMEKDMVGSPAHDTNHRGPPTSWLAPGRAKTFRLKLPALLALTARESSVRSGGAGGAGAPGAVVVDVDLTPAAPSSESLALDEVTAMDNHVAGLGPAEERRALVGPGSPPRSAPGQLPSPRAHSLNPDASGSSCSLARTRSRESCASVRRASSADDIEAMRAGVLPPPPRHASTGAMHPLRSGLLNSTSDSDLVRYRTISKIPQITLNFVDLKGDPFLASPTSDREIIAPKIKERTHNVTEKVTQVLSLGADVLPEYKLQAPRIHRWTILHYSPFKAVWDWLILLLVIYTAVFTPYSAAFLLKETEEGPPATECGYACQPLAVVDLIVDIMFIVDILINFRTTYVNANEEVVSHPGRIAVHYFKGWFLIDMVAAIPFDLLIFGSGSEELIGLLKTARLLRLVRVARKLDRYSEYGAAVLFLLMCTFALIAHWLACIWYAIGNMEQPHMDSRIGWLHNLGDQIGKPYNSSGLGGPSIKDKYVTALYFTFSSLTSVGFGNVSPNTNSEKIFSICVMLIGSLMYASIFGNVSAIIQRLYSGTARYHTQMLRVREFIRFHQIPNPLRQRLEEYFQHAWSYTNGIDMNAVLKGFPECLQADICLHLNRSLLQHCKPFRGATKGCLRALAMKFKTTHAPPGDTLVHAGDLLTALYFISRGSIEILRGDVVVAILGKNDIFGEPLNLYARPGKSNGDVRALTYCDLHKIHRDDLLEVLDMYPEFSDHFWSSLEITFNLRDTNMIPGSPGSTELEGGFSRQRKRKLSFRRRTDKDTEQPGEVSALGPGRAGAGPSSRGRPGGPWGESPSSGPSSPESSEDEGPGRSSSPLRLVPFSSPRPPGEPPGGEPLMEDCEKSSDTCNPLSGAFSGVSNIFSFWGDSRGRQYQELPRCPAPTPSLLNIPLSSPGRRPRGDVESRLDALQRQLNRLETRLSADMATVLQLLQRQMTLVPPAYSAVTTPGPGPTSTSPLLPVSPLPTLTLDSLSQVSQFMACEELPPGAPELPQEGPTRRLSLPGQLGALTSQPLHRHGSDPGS
# [7] = Terminal half life in Beagle dog at 1 mg/kg, iv measured over 24 hrs by LC/MS/MS analysis; assay type: ADME, organism-based, Canis lupus familiaris; settings: in vivo, read-out: beta t1/2 (converted); in short: as §2
# [8] = system: Rattus norvegicus; assay: Antiarthritic activity in Lewis rat model of Freund's incomplete adjuvant-induced arthritis assessed as reduction in ankle swelling at 0.3 mg/kg, po bid administered for 7 days at 12 hrs interval starting from day 10 to day 16 post-immunization by caliper method relative to control; assay type: functional; parameters: scale not given: the % may be the effect or the level left; settings: time 7 day
# In short: (§3)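 Established collagen-induced arthritis in female Lewis rats; oral dosing twice daily for 7 days from day 10 after second immunization. Right and left ankle diameters measured by caliper daily, days 9–18; ankle diameter AUC over days 11–18 compared with arthritic vehicle group (ANOVA, p < 0.05). n = 8/treatment group.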
# [9] = system: Rattus norvegicus; assay: Antiarthritic activity in Lewis rat model of Freund's incomplete adjuvant-induced arthritis assessed as reduction in ankle swelling at 3 mg/kg, po bid administered for 7 days at 12 hrs interval starting from day 10 to day 16 post-immunization by caliper method relative to control; assay type: functional; parameters: scale not given: the % may be the effect or the level left; settings: time 7 day; in short: as §3
# [10] = system: Rattus norvegicus; assay: Antiarthritic activity in Lewis rat model of Freund's incomplete adjuvant-induced arthritis assessed as reduction in ankle swelling at 1 mg/kg, po bid administered for 7 days at 12 hrs interval starting from day 10 to day 16 post-immunization by caliper method relative to control; assay type: functional; parameters: scale not given: the % may be the effect or the level left; settings: time 7 day; in short: as §3
# [11] = Volume of distribution at steady state in cynomolgus monkey at 1 mg/kg, iv measured over 24 hrs by LC/MS/MS analysis; assay type: ADME, organism-based, Macaca fascicularis; settings: in vivo, read-out: Vdss; in short: as §2
# [12] = Oral bioavailability in Beagle dog at 5 mg/kg measured over 24 hrs by LC/MS/MS analysis; assay type: ADME, organism-based, Canis lupus familiaris; settings: in vivo; in short: as §1
# [13] = target: T1, Phosphatidylinositol 4,5-bisphosphate 3-kinase catalytic subunit delta isoform (Homo sapiens, UniProt O00329); assay: Inhibition of PI3Kdelta in human whole blood assessed as reduction in anti-FCepsilonR1 mAb-stimulated basophil activation preincubated for 60 mins followed by anti-FCepsilonR1 mAb stimulation and measured after 25 mins by flow cytometry analysis; assay type: tissue-based
# T1 sequence (O00329 whole entry): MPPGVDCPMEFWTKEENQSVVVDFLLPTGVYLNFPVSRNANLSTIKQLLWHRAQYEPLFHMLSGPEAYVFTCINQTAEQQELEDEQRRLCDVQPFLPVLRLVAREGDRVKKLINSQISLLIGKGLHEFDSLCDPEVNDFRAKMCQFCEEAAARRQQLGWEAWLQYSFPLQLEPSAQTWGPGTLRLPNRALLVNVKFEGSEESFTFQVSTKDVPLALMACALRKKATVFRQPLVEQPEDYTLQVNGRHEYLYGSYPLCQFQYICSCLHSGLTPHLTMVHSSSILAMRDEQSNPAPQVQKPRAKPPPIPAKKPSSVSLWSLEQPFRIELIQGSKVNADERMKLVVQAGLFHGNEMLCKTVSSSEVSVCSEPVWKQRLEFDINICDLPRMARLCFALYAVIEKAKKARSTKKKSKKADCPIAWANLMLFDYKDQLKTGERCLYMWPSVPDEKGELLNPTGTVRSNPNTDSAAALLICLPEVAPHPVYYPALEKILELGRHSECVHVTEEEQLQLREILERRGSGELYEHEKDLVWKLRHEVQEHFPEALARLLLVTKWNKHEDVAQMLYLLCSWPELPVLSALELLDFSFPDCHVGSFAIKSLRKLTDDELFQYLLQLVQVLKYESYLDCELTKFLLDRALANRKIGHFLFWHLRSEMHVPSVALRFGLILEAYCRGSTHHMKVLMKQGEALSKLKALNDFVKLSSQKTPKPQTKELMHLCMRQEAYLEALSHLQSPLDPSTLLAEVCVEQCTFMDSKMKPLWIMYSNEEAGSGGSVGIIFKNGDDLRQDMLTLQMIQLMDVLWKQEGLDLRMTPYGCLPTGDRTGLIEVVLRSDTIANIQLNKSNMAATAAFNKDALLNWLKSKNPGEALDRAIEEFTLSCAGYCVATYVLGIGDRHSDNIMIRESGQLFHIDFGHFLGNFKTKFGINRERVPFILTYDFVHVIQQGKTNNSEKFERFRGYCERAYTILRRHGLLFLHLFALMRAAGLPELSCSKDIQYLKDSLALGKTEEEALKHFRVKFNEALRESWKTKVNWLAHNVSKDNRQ
# [14] = system: Rattus norvegicus; assay: Antiarthritic activity in Lewis rat model of Freund's incomplete adjuvant-induced arthritis assessed as inhibition of cartilage damage at 0.3 to 3 mg/kg, po bid administered for 7 days at 12 hrs interval starting from day 10 to day 16 post-immunization by microscopic analysis relative to control; assay type: functional; parameters: scale not given: the % may be the effect or the level left; settings: dose 0.3-3 mg/kg, time 7 day
# In short: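 Female Lewis rats with established collagen-induced arthritis dosed orally twice daily for 7 days at 0.3, 1 and 3 mg/kg, starting day 10 after second collagen immunization. Joint histopathology scored for pannus formation, cartilage damage, bone resorption and periosteal bone formation; ED50 derived. n = 8/treatment group, n = 4 normal controls.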
# [15] = Inhibition of CYP450 (unknown origin) at 25 uM; assay type: ADME; settings: human
# [16] = Clearance in cynomolgus monkey at 1 mg/kg, iv measured over 24 hrs by LC/MS/MS analysis; assay type: ADME, organism-based, Macaca fascicularis; settings: in vivo; in short: as §1
smiles,measurement,setting,value
N#Cc1c(N)nc(N)nc1N[C@H](c1nc2c(F)ccc(Cl)c2c(=O)n1-c1cccnc1)C1CC1 [GS-9901],MRT,[1],1.95 h
same,concentration at 12 h,[2],> 32 nM
same,Ratio IC50,[3],100
same,Vd,[4],1.03 L/kg
same,clearance,[5],7.17 mL/min/kg
same,inhibition (INH),[6],Not Active
same,half-life,[7],2.01 h
same,Activity,[8],31%
same,Activity,[9],65%
same,Activity,[10],67%
same,Vd,[11],1.21 L/kg
same,bioavailability,[12],49%
same,EC50,[13],1 nM
same,Activity,[14],50%
same,inhibition (INH),[15],Not Active
same,clearance,[16],6.83 mL/min/kg
